GPR7 antagonist – antagonists of human GPR7 (neuropeptides B/W receptor 1); inhibition, % at 4.4 µM; GPR7-expressing cells, fluorescence antagonist assay; P48145; 1.1% of 290,000 active; AID 1861; in the data active means inhibition above about 16%, passing the limit was not always enough;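 further: cells stimulated with the agonist NPW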
ZTA counter – ZTA (EBV) inhibition in EBNA-1 counter-screen. P03206. inhibition, % at 11 µM. 0.15% of 320,000 active. ZTA-DNA binding, fluorescence polarization; in the data active means inhibition above about 33%
Target sequence (P03206 whole entry, looked up): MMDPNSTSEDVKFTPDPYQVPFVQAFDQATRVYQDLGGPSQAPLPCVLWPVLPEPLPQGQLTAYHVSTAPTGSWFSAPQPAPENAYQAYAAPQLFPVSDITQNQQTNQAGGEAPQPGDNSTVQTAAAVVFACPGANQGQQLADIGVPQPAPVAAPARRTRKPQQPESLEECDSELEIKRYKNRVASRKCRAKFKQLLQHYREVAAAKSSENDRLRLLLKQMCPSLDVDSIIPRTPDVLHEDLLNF
FID counter – fluorescent intercalator displacement, NS3 helicase counter-screen. DNA fluorescent intercalator displacement, fluorescence. inhibition, % at 7.9 µM. 0.17% of 290,000 active; in the data active means inhibition above about 37%;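 further: higher means more ethidium bromide displaced from hairpin DNA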
EBNA-1 inhibitor – blocks EBNA-1 binding to DNA; EBNA-1 DNA binding, fluorescence polarization; inhibition, % at 14.8 µM; 0.34% of 300,000 active; AID 1950; in the data active means inhibition above about 28%
NS3 helicase inh – HCV NS3 helicase inhibition; NS3 helicase DNA unwinding, Cy5 molecular beacon fluorescence; inhibition, % at 10.9 µM; 0.56% of 290,000 active;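 active means inhibition above the mean of all tested compounds plus 3 SD, set per campaign, cut at about 35% in these data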
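System: HCV NS3 helicase fragment; control set: DMSO and thioflavine S; technique: Cy5 fluorescence at 0 and 60 min, beacon hairpin quenching; reagent: beacon DNA duplex substrate plus ATP; replicates: singlicate; schedule: 1 h reaction at 25 °C, ATP-initiated; medium: MOPS buffer pH 6.5 with MgCl2, DTT, Tween20, BSA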
GPR7 antag cf – confirmation of human GPR7 antagonists | inhibition, % at 4.4 µM | shares compounds with GPR7 antagonist | AID 1952 | GPR7-expressing cells, calcium fluorescence antagonist mode | 52% of 2,400 active; in the data active means inhibition above about 24%;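 further: stimulated with the GPR7 agonist NPW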
MCHR1 antag – MCHR1 (human) antagonism in GPR7 counter-screen. shares compounds with GPR7 antagonist. MCHR1-expressing cells, fluorescence antagonist assay. inhibition, % at 4.4 µM. 62% of 2,400 active; in the data active means inhibition above about 22%
Hits are given with their value; n = inactive; x = no result shown. Shown are actives, neighbours in structure and some others; about 2% of the full set was active somewhere.

SMILES	GPR7 antagonist	ZTA counter	FID counter	EBNA-1 inhibitor	NS3 helicase inh	GPR7 antag cf	MCHR1 antag
CCN(CC)c1ccc2cc(C(C)=O)c(=O)oc2c1	n	n	n	n	n	x	x
CCC(=O)NCCc1nc2cc(NC(=O)c3cccc([N+](=O)[O-])c3)ccc2n1C	n	x	n	x	n	x	x
COc1cc(C(=O)NCC(c2ccc(F)cc2)N2CCOCC2)ccc1OCc1ccccc1Cl (stereo unspecified)	x	n	x	n	x	x	x
CCCCn1c(N)c(N(CCOC)C(=O)c2cc3c(s2)CCC3)c(=O)[nH]c1=O	x	n	x	n	x	x	x
COc1ccc(S(=O)(=O)N2CCOCC2)cc1C(=O)N1CCCCC1	n	n	n	n	n	x	x
COc1cccc(NC(=O)c2nc(S(C)(=O)=O)ncc2Cl)c1	33	n	n	n	n	42	33
COc1ccc2c3c(cccc13)C(=O)CC2	34	x	n	x	n	n	33
CC(C)CS(=O)(=O)C1=NN2C(=N)/C(=C\c3ccc(OC(=O)c4ccco4)cc3)C(=O)N=C2S1	43.0	n	n	n	n	42.2	34.3
Cc1cc(Cl)ccc1OCC(=O)N1CCCN(C(=O)COc2ccc(Cl)cc2C)CC1	26.9	n	n	n	n	n	n
COc1ccccc1-c1ccc(SCc2cccc(C)c2)nn1	63.8	n	n	n	n	41.5	74.2
O=c1c(/C=N/O)coc2ccc3ccccc3c12	27.2	n	n	n	n	n	n
O=C(NC(Cc1ccccc1)C(=O)N1CCN(S(=O)(=O)c2ccccc2)CC1)c1ccccc1 (stereo unspecified)	22	n	n	n	n	n	n
O=Cc1ccccc1-c1cn(CN2C(=O)c3ccccc3C2=O)nn1	n	n	n	n	n	x	x
c1cc2c3c(cccc3c1)C(N1CCCCC1)=N2	n	n	n	n	n	x	x
O=c1cc(N2CCN(Cc3ccccc3)CC2)[nH]c(=O)n1-c1ccc(Br)cc1	n	n	n	n	n	x	x
COc1cccc(CNC(=O)CN2C(=O)COc3ccc(S(=O)(=O)N4CCOCC4)cc32)c1	32	n	n	n	n	n	n
Cc1ccc2c(c1)N(CC(=O)OC(CC(C)C)C(=O)NC1CCCC1)C(=O)CO2 (stereo unspecified)	29	n	n	n	n	30	33
CC(=O)N1CCN(S(=O)(=O)c2cccc(C(=O)OCc3cccc(F)c3)c2)CC1	x	n	x	x	x	x	x
COC(=O)C1CCN(C(c2cc(OC)c(OC)c(OC)c2)c2sc3nc(C)nn3c2O)CC1 (stereo unspecified)	22.6	n	n	n	n	n	n
O=C(NCCc1cn2ccsc2n1)C1CCCCC1	n	n	n	n	n	x	x
CC(Sc1nnc2ccccn12)C(=O)NCc1ccc2c(c1)OCO2 (stereo unspecified)	n	n	n	n	n	x	x
CC(C)NS(=O)(=O)c1ccc(CCC(=O)N2CCCCC2)cc1	23	n	n	n	n	n	n
C=CCN(CC(=O)Nc1c(C)cccc1CC)C(=O)SCCC	27	n	n	n	n	n	n
O=C(Cc1ccc([N+](=O)[O-])cc1)OCc1ccc([N+](=O)[O-])cc1	43.8	n	n	n	n	29.0	63.6
COc1ccc(-c2c(-c3cc(OC)cc(OC)c3)n(C)c3ccc(-c4cc(F)cc(OC)c4)cc23)cc1	x	n	x	x	x	x	x
SMILES	GPR7 antagonist	ZTA counter	FID counter	EBNA-1 inhibitor	NS3 helicase inh	GPR7 antag cf	MCHR1 antag
CCN1CCN(c2ccc(S(=O)(=O)N3CCCCC3)cc2NC(=O)COc2ccc(Cl)c(C)c2)CC1	23.3	n	n	n	n	51.0	43.2
COc1ccccc1N1CCN(C(=O)COc2ccc(Cl)cc2Br)CC1	28.4	n	n	n	n	47.7	46.9
COCCNC(=O)c1ccc(CSc2nc3ccccc3s2)cc1	31	n	n	n	n	n	28
CC(C)(C)OC(=O)N1CCN(C(=O)c2ncn(Cc3ccccc3)c2C(=O)N2CCN(C(=O)OC(C)(C)C)CC2)CC1	x	n	x	x	x	x	x
COc1ccc(OCCOc2ccc(S(=O)(=O)N3CCCC3)cc2[N+](=O)[O-])cc1	x	n	x	x	x	x	x
CNC(=O)c1ccc(CN(C)CC(=O)Nc2ccccc2C(=O)NC2CC2)cc1	x	n	x	x	x	x	x
